{
  "source": "ChEMBL document CHEMBL1240321",
  "about": "“Cyclostreptin binds covalently to microtubule pores and lumenal taxoid binding sites” (Nat Chem Biol, 2007)",
  "key": {"[1]": {"experiment": "Displacement of [3H]epothilone B from microtubule assessed as bound radioligand level at 20 uM treated before radioligand addition by competitive binding assay"}, "A549 [2]": {"tested_on": "A549", "experiment": "Induction of mitotic cell cycle arrest in human A549 cells assessed as accumulation at S phase at 100 nM after 24 hrs by flow cytometry (Rvb= 16%)", "assay_type": "functional"}, "[3]": {"experiment": "Induction of mitotic cell cycle arrest in potoroo PtK2 cells assessed as accumulation of cells at G1/G0 phase at 100 nM after 24 hrs by flow cytometry (Rvb= 60.8%)", "assay_type": "functional, Potorous tridactylus"}, "[4]": {"experiment": "Induction of mitotic cell cycle arrest in potoroo PtK2 cells assessed as accumulation of cells at SubG1 phase at 100 nM after 24 hrs by flow cytometry (Rvb= 0.9%)", "assay_type": "functional, Potorous tridactylus"}, "[5]": {"experiment": "Cytotoxicity against human 1A9PTX22 cells", "assay_type": "functional, cell-based", "settings": "1A9/ptx-22"}, "[6]": {"experiment": "Cytotoxicity against human 1A9PTX10 cells", "assay_type": "functional, cell-based", "settings": "1A9/ptx-10"}, "[7]": {"experiment": "Cytotoxicity against human A2780-1A9 cells", "assay_type": "functional, cell-based"}, "A2780 [8]": {"tested_on": "A2780", "experiment": "Cytotoxicity against human A2780 cells", "assay_type": "functional, cell-based"}, "[9]": {"experiment": "Induction of mitotic cell cycle arrest in potoroo PtK2 cells assessed as accumulation of cells at G2+M phase at 5 uM treated for 7 hrs, washed followed by 48 hrs incubation by flow cytometry (Rvb= 22.3%)", "assay_type": "functional, Potorous tridactylus"}, "[10]": {"experiment": "Induction of mitotic cell cycle arrest in potoroo PtK2 cells assessed as accumulation of cells at G2+M phase at 2 uM treated for 7 hrs, washed followed by 48 hrs incubation by flow cytometry (Rvb= 22.3%)", "assay_type": "functional, Potorous tridactylus"}, "[11]": {"experiment": "Induction of mitotic cell cycle arrest in potoroo PtK2 cells assessed as accumulation at S phase at 5 uM treated for 7 hrs, washed followed by 48 hrs incubation by flow cytometry (Rvb= 10.7%)", "assay_type": "functional, Potorous tridactylus"}, "[12]": {"experiment": "Induction of mitotic cell cycle arrest in potoroo PtK2 cells assessed as accumulation at S phase at 2 uM treated for 7 hrs, washed followed by 48 hrs incubation by flow cytometry (Rvb= 10.7%)", "assay_type": "functional, Potorous tridactylus"}, "[13]": {"experiment": "Induction of mitotic cell cycle arrest in potoroo PtK2 cells assessed as accumulation of cells at G1/G0 phase at 5 uM treated for 7 hrs, washed followed by 48 hrs incubation by flow cytometry (Rvb= 65.8%)", "assay_type": "functional, Potorous tridactylus"}, "[14]": {"experiment": "Induction of mitotic cell cycle arrest in potoroo PtK2 cells assessed as accumulation of cells at SubG1 phase at 5 uM treated for 7 hrs, washed followed by 48 hrs incubation by flow cytometry (Rvb= 1.1%)", "assay_type": "functional, Potorous tridactylus"}, "[15]": {"experiment": "Induction of mitotic cell cycle arrest in potoroo PtK2 cells assessed as accumulation of cells at SubG1 phase at 2 uM treated for 7 hrs, washed followed by 48 hrs incubation by flow cytometry (Rvb= 1.1%)", "assay_type": "functional, Potorous tridactylus"}, "[16]": {"experiment": "Induction of mitotic cell cycle arrest in potoroo PtK2 cells assessed as accumulation of cells at G2+M phase at 2 uM treated for 7 hrs, washed followed by 16 hrs incubation by flow cytometry (Rvb= 23%)", "assay_type": "functional, Potorous tridactylus"}, "[17]": {"experiment": "Induction of mitotic cell cycle arrest in potoroo PtK2 cells assessed as accumulation at S phase at 5 uM treated for 7 hrs, washed followed by 16 hrs incubation by flow cytometry (Rvb= 16%)", "assay_type": "functional, Potorous tridactylus"}, "[18]": {"experiment": "Induction of mitotic cell cycle arrest in potoroo PtK2 cells assessed as accumulation at S phase at 2 uM treated for 7 hrs, washed followed by 16 hrs incubation by flow cytometry (Rvb= 16%)", "assay_type": "functional, Potorous tridactylus"}, "[19]": {"experiment": "Induction of mitotic cell cycle arrest in potoroo PtK2 cells assessed as accumulation of cells at G2+M phase at 2 uM after 7 hrs by flow cytometry (Rvb= 22.1%)", "assay_type": "functional, Potorous tridactylus"}, "[20]": {"experiment": "Induction of mitotic cell cycle arrest in potoroo PtK2 cells assessed as accumulation at S phase at 5 uM after 7 hrs by flow cytometry (Rvb= 15.5%)", "assay_type": "functional, Potorous tridactylus"}, "PtK2 [21]": {"tested_on": "PtK2", "experiment": "Induction of micronucleation in potoroo PtK2 cells at 5 uM treated for 7 hrs followed by compound washout measured after 48 hrs by flow cytometry", "assay_type": "functional, cell-based", "settings": "Potorous tridactylus"}, "PtK2 [22]": {"tested_on": "PtK2", "experiment": "Induction of micronucleation in potoroo PtK2 cells at 2 uM treated for 7 hrs followed by compound washout measured after 48 hrs by flow cytometry", "assay_type": "functional, cell-based", "settings": "Potorous tridactylus"}, "PtK2 [23]": {"tested_on": "PtK2", "experiment": "Induction of microtubule bundle formation in potoroo PtK2 cells at 5 uM treated for 7 hrs followed by compound washout measured after 48 hrs by flow cytometry", "assay_type": "cell-based", "settings": "Potorous tridactylus"}, "[24]": {"experiment": "Induction of micronucleation in potoroo PtK2 cells at 2 uM treated for 7 hrs followed by compound washout measured after 16 hrs by flow cytometry", "assay_type": "functional, Potorous tridactylus"}, "PtK2 [25]": {"tested_on": "PtK2", "experiment": "Induction of microtubule bundle formation in potoroo PtK2 cells at 5 uM after 7 hrs by flow cytometry", "assay_type": "cell-based", "settings": "Potorous tridactylus"}, "[26]": {"experiment": "Binding affinity to beta-tubulin 219-243 amino acid sequence by mass spectroscopy", "procedure,_shortened": "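Polymerized native microtubules (20 µM tubulin, 25 µM ligand, 30 min, 37 °C in GAB with 1 mM GTP) pelleted and washed, then digested with trypsin (2 h, 37 °C) or chymotrypsin (1 h, 25 °C). Peptides analysed by nano-HPLC triple-quadrupole MS with precursor ion scanning for the m/z 249.0 cyclostreptin fragment. Adduct stoichiometry taken from the 219–243 peptide signal.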"}, "A549 [27]": {"tested_on": "A549", "experiment": "Binding affinity to beta-tubulin in human A549 cells at 1 uM after 24 hrs by HPLC analysis", "assay_type": "cell-based", "procedure,_shortened": "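A549 monolayers exposed 24 h to 1 µM ligand or 0.1% DMSO. Tubulin purified from homogenate supernatant by one-step DEAE ion exchange (0.4 M KCl load, 0.8 M KCl elution) to 90% purity. Tryptic or chymotryptic digests analysed by HPLC-MRM with Q3 at m/z 249.0. Adduct fraction estimated from the areas of modified and unmodified peptide peaks.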"}, "[28]": {"experiment": "Displacement of [3H]discodermolide from microtubule assessed as bound radioligand level at 20 uM treated after radioligand addition by competitive binding assay"}, "[29]": {"experiment": "Displacement of [3H]epothilone B from microtubule assessed as bound radioligand level at 20 uM treated after radioligand addition by competitive binding assay"}, "[30]": {"experiment": "Induction of mitotic cell cycle arrest in human A2780AD cells assessed as accumulation of cells at S phase at 100 nM after 24 hrs by flow cytometry (Rvb= 16.2%)", "assay_type": "functional, A2780 ADR"}, "A2780 [31]": {"tested_on": "A2780", "experiment": "Induction of mitotic cell cycle arrest in human A2780 cells assessed as accumulation of cells at G2+M phase at 100 nM after 24 hrs by flow cytometry (Rvb= 20%)", "assay_type": "functional"}, "Tubulin (Homo sapiens)": {"target": "Tubulin (Homo sapiens) (UniProt P68371+Q9H4B7+P0DPH7+P68366+Q13509+Q71U36+P04350+Q3ZCM7+P07437+P68363+Q9BQE3+Q6PEY2+Q13885+Q9BVA1+Q9BUF5)", "experiment": "Binding affinity to tubulin in human A549 cells"}, "PtK2 [32]": {"tested_on": "PtK2", "experiment": "Induction of micronucleation in potoroo PtK2 cells at 10 uM after 7 hrs by flow cytometry", "settings": "Potorous tridactylus"}, "[33]": {"experiment": "Induction of mitotic cell cycle arrest in potoroo PtK2 cells assessed as accumulation at 100 nM after 24 hrs by flow cytometry (Rvb= 26.3%)"}},
  "note": "Active and inactive are the calls of the source. The rule behind the calls is not given here.",
  "data": [
    {"compound": "CC1=C[C@H]2[C@@H](O)[C@H](C)[C@@H](O)[C@@H]2[C@H]2[C@@H]3C4=C5O[C@](C)(CC[C@@H](OC4=O)[C@H]5C)[C@@H]3C[C@@H]12", "note": "[CYCLOSTREPTIN]", "values": [
      {"measurement": "Activity", "setting": "[1]", "result": 12, "unit": "%"},
      {"measurement": "Activity", "setting": "A549 [2]", "result": 9, "unit": "%"},
      {"measurement": "Activity", "setting": "[3]", "result": 18.5, "unit": "%"},
      {"measurement": "Activity", "setting": "[4]", "result": 4.6, "unit": "%"},
      {"measurement": "IC50", "setting": "[5]", "result": 58, "unit": "nM"},
      {"measurement": "IC50", "setting": "[6]", "result": 240, "unit": "nM"},
      {"measurement": "IC50", "setting": "[7]", "result": 44, "unit": "nM"},
      {"measurement": "IC50", "setting": "A2780 [8]", "result": 43.5, "unit": "nM"},
      {"measurement": "Activity", "setting": "[9]", "result": 77.1, "unit": "%"},
      {"measurement": "Activity", "setting": "[10]", "result": 75, "unit": "%"},
      {"measurement": "Activity", "setting": "[11]", "result": 8.6, "unit": "%"},
      {"measurement": "Activity", "setting": "[12]", "result": 10, "unit": "%"},
      {"measurement": "Activity", "setting": "[13]", "result": 9.4, "unit": "%"},
      {"measurement": "Activity", "setting": "[14]", "result": 5.4, "unit": "%"},
      {"measurement": "Activity", "setting": "[15]", "result": 7.1, "unit": "%"},
      {"measurement": "Activity", "setting": "[16]", "result": 59, "unit": "%"},
      {"measurement": "Activity", "setting": "[17]", "result": 12.6, "unit": "%"},
      {"measurement": "Activity", "setting": "[18]", "result": 17, "unit": "%"},
      {"measurement": "Activity", "setting": "[19]", "result": 32, "unit": "%"},
      {"measurement": "Activity", "setting": "[20]", "result": 17.5, "unit": "%"},
      {"measurement": "Activity", "setting": "PtK2 [21]", "result": "Active"},
      {"measurement": "Activity", "setting": "PtK2 [22]", "result": "Active"},
      {"measurement": "Activity", "setting": "PtK2 [23]", "result": "Active"},
      {"measurement": "Activity", "setting": "[24]", "result": 70, "unit": "%"},
      {"measurement": "Activity", "setting": "PtK2 [25]", "result": 4, "unit": "%"},
      {"measurement": "Activity", "setting": "[26]", "result": "Active"},
      {"measurement": "Activity", "setting": "A549 [27]", "result": "Active"},
      {"measurement": "Activity", "setting": "[28]", "result": 96, "unit": "%"},
      {"measurement": "Activity", "setting": "[29]", "result": 79, "unit": "%"},
      {"measurement": "Activity", "setting": "[30]", "result": 6, "unit": "%"},
      {"measurement": "Activity", "setting": "A2780 [31]", "result": 61, "unit": "%"},
      {"measurement": "Activity", "setting": "Tubulin (Homo sapiens)", "result": "Active"},
      {"measurement": "Activity", "setting": "PtK2 [32]", "result": 4, "unit": "%"},
      {"measurement": "Activity", "setting": "[33]", "result": 65, "unit": "%"}
    ]}
  ]
}
